Experimental data: PMC3276691 (Journal of Medicinal Chemistry, 2012)

Assays:
TLR8 [1] = assay: Inhibition of TLR8-mediated cytokine and chemokine production in hPBMCs; assay type: cell-based, human; details: 12 h, proinflammatory cytokines (Fig. 4)
[2] = system: human peripheral blood mononuclear cells; assay: IFN-α induction in human PBMCs; assay type: cell-based; details: hPBMCs, 12 h, graded concentrations
Outline: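 PBMCs from healthy donors, isolated by Ficoll-Hypaque gradient centrifugation and stimulated with graded concentrations of test compound for 12 h. Supernatants collected by centrifugation and diluted 1:20. IFN-α measured in triplicate by high-sensitivity human IFN-α-specific ELISA.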

TLR7 [3] = assay: Schild plot analysis of inhibition of TLR7-induced activation; assay type: cell-based, human; details: imidazoquinoline TLR7-specific agonist, checker-board format
TLR8 [4] = assay: Schild plot analysis of inhibition of TLR8-induced activation; assay type: cell-based, human; details: CL075 TLR8-specific agonist, checker-board format
TLR7 [5] = assay: Inhibition of TLR7-mediated cytokine and chemokine production in hPBMCs; assay type: cell-based; details: Homo sapiens, 12 h, read-out: IC50, inhibition of TLR7-induced cytokine and chemokine release

SMILES	Inhibition of TNF-α and IL-1β production (TLR8 [1])	IFN-α induction [2]	Schild plot slope, TLR7 inhibition (TLR7 [3])	Schild plot slope, TLR8 inhibition (TLR8 [4])	IC50 (TLR7 [5]) [nM]
CCN(CC)CCCC(C)Nc1ccnc2cc(Cl)ccc12 (stereo not drawn) [Chloroquine, chloroquine, reference compound]	feeble inhibitor	–	–	–	–
CCCCc1nc2c(N)nc3ccccc3c2n1Cc1ccc(CNC(=O)CCCCCCCCCCC(=O)NCc2ccc(Cn3c(CCCC)nc4c(N)nc5ccccc5c43)cc2)cc1 [Compound 10c]	–	most potent	–	–	–
Nc1nc2ccccc2c2c1nc(CCCc1nc3c(N)nc4ccccc4c3n1Cc1ccccc1)n2Cc1ccccc1 [Compound 4a, 2,2′-(propane-1,3-diyl)bis(1-benzyl-1H-imidazo[4,5-c]quinolin-4-amine)]	potently inhibits	–	1.12	0.51	50 to 300
